Source: ChEMBL document CHEMBL1138632, “Identification and structure-activity relationship studies of 3-methylene-2-norbornanone as potent anti-proliferative agents presumably working through p53 mediated apoptosis” (2004)

Assays:
[1] = Lethal concentration required to kill 50% Ramos RA1 cells of the human lymphocyte with a mutation at Asp 254; assay type: functional; details: read-out: LC50 (the source's name)
Summary of the method: (§1)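 Cells (Caki-1 renal carcinoma with wild-type p53 as negative control; C33A cervical and Ramos RA1 lymphocyte lines with mutant p53) plated sub-confluent at 1 × 10⁵ cells/mL in RPMI with 10% FBS. Compounds added at 0.001–100 for 72 h, with a positive control and a vehicle negative control. LC50 is the concentration killing 50% of cells.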

CAKI-1 [2] = assay: Fold selectivity expressed as ratio of LC50 for Caki cells with non-mutant p53 to LC50 for Ramos RA1 cells with a mutation at Asp 254; assay type: functional, Homo sapiens
Summary of the method: (§2)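 Selectivity is the fold ratio of the Caki-1 (wild-type p53) LC50 to the mutant-p53 line LC50 (C33A or Ramos RA1). LC50s come from the 72 h anti-proliferation assay in RPMI/10% FBS, 0.001–100 range. Values are means of three experiments.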

CAKI-1 [3] = assay: Fold selectivity expressed as ratio of LC50 for Caki cells with non-mutant p53 to LC50 for C33A cells with a mutation at Cys 273; assay type: functional, Homo sapiens; summary of the method: as §2
CAKI-1 [4] = assay: Lethal concentration required to kill 50% Caki-1 cells of the human renal carcinoma with non-mutant wt p53; assay type: functional; details: read-out: LC50 (the source's name); summary of the method: as §1

Structure (SMILES) | CC50 [1] | Fold selectivity (CAKI-1 [2]) | Fold selectivity (CAKI-1 [3]) | CC50 (CAKI-1 [4])
C=C1CCc2cc(OC)c(OC)cc2C1=O | 4.9 µM | 3.24 | 0.7 | 15.9 µM
C=C1C(=O)C2CCC1(C)C2(C)C (stereo not drawn) | 609 µM | 1 | 1 | 609 µM
C=C1CCc2ccccc2C1=O | 12.9 µM | 2.37 | 1.1 | 30.6 µM
C=C1C2CCC(C2)C1O (stereo not drawn) | 805 µM | 1 | 3.9 | 805 µM
C=C1C(=O)C2(CS(=O)(=O)NCc3ccc(OC)cc3)CCC1C2(C)C (stereo not drawn) | 69.9 µM | 2.72 | 1.93 | 190 µM
C=C1C(=O)C2CC1C1CCCC21 (stereo not drawn) | 35 µM | 7.74 | 10.15 | 271 µM
C=C1C(=O)C2(C(=O)Nc3ccc(OC)cc3)CCC1C2(C)C (stereo not drawn) | 14.3 µM | 7.55 | 7.11 | 108 µM
C=C1C(=O)[C@@]2(C)CC[C@H]1C2(C)C | 609 µM | 1 | 3.29 | 609 µM
C=C1C(=O)C2(C(=O)O)CCC1C2(C)C (stereo not drawn) | 353 µM | 1.46 | 1.15 | 515 µM
O=C1CC2CCC1C2 (stereo not drawn) | > 618 µM | – | – | > 618 µM
C=C1C(=O)C2CCC1C2 (stereo not drawn) | 8.28 µM | 13.16 | 29.7 | 109 µM
C=C1C(=O)C2(C(=O)NCc3ccc(OC)cc3)CCC1C2(C)C (stereo not drawn) | 15.9 µM | 7.55 | 7.31 | 120 µM
C=C1/C(=N/O)C2CCC1C2 (stereo not drawn) | – | – | – | > 728 µM
COc1ccc(/C=C/c2nc(NCCCN(C)C)c3ccccc3n2)cc1 | 14.3 µM | 0.65 | 0.69 | 9.3 µM
C=C1CC2CCC1C2 (stereo not drawn) | > 924 µM | – | – | > 924 µM
C=C1Cc2cc(OC)ccc2C1=O | 3.2 µM | 9.53 | 1.45 | 30.5 µM
CC(C)=C1CC[C@H](C)CC1=O | 509 µM | 1.29 | 1.83 | 657 µM
C=C1CCc2cc(OC)ccc2C1=O | 1.8 µM | 9 | 0.65 | 16.2 µM
C=C1C(=O)C2(CS(=O)(=O)NCC(C)C)CCC1C2(C)C (stereo not drawn) | 157 µM | 2.13 | 1.95 | 334 µM
O=C1C2CCN(CC2)C1(CO)CO | 17.2 µM | 9.42 | 6.4 | 162 µM
C=C1CCOC1=O [TULIPALINE A] | 39.3 µM | 1.41 | 1.13 | 55.4 µM
C=C1C(=O)C2(CS(=O)(=O)Nc3ccc(OC)cc3)CCC1C2(C)C (stereo not drawn) | 12.7 µM | 8.98 | 8.51 | 114 µM
C=C1C(=O)C2(C(=O)NCC(C)C)CCC1C2(C)C (stereo not drawn) | 21.5 µM | 7.95 | 8.07 | 171 µM
C=C1C2=NS(=O)(=O)CC23CCC1C3(C)C (stereo not drawn) | 2.1 µM | 7.57 | 6.36 | 15.9 µM
C=C1C(=O)C2(C(=O)OC)CCC1C2(C)C (stereo not drawn) | 26.4 µM | 1.36 | 1.54 | 36 µM
